Experimental data reported in ChEMBL document CHEMBL5154683, “A 5-FU Precursor Designed to Evade Anabolic and Catabolic Drug Pathways and Activated by Pd Chemistry In Vitro and In Vivo” (J Med Chem, 2022).

What was measured:
HCT-116 [1] = assay: Antiproliferative activity against human HCT-116 cells assessed as reduction in cell viability at 100 uM incubated for 5 days in presence of Pd-resins at 0.8 mg/ml by PrestoBlue dye based assay relative to control; format: functional; conditions: time 5 day
In short: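 HCT116 seeded at 750 cells/well and grown 48 h. Medium then replaced with fresh medium with or without Pd resins (20–160 μg per well; 0.2–1.4 mg/mL). Compound added as 5 μL of a 2 mM stock in 2% DMSO/medium, incubated 5 d. PrestoBlue fluorescence read; values normalised to untreated cells within each resin dilution.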

[2] = Prodrug conversion in human liver S9 fraction assessed as DH5FU metabolite formation at 1.6 mM incubated for 1 hr in presence of NADPH by 19F-NMR based analysis; format: ADME, subcellular; conditions: s9, 1 h, 1600 µM
In short: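 Compound added as 150 mM stock in DMSO-d₆, preincubated 5 min at 37 °C with enzyme mixture, then NADPH added (1 mM) and incubated 1 h at 37 °C, 600 rpm; controls without NADPH and without enzymes. Stopped with EtOAc, dried under N₂, redissolved in DMSO-d₆, DH5FU detected by ¹⁹F NMR vs authentic sample.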

BXPC-3 = assay: Antiproliferative activity against human BxPC-3 cells assessed as reduction in cell viability measured after 5 days by PrestoBlue reagent based assay; format: functional; conditions: BXPC-3, 120 h
In short: (§1)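 Cells in 10% FBS, 2 mM L-glutamine media at 37 °C, 5% CO₂ (HCT116 in McCoy's 5A, BxPC-3 in RPMI). Seeded at 3000 (HCT116) or 2500 (BxPC-3) cells/well and grown 48 h. Medium then replaced with drug-containing medium, 0.1% DMSO, for 5 d. PrestoBlue 10% v/v added for 1 h, fluorescence read ex 540/em 590 nm. Normalised to DMSO-only wells; sigmoidal variable-slope fit; n = 3.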

HCT-116 [3] = assay: Antiproliferative activity against human HCT-116 cells assessed as reduction in cell viability measured after 5 days by PrestoBlue reagent based assay; format: functional; conditions: HCT-116, 120 h; in short: as §1

In the case of `C#CCn1cc(F)c(=O)[nH]c1=O`, the Activity (HCT-116 [1]) is reported as 14% and the Drug metabolism [2] is reported as “Metabolite_Detected”.

In the case of `O=c1[nH]cc(F)c(=O)[nH]1` [FLUOROURACIL], the EC50 (BXPC-3) is reported as 140 nM, the EC50 (HCT-116 [3]) is reported as 500 nM and the Drug metabolism [2] is reported as “Metabolite_Detected”.
